Series [1] is classed as in vivo, human.
On the set-up of series [2]: species or system rhesus macaques. The conditions noted are these: rhesus monkey, in vivo, sc.
The test system of series [3] is R5X4 dual-tropic HIV-1 (strain 89.6). Type of series: cell-based. The conditions noted are these: seven days, n=4.
In a further series the test system is HIV-infected CD4 T cells. Type of series: cell-based, human. The conditions noted are these: 1μg/ml drug, seven days, n=4.
The subject of series [4] is R5X4 dual-tropic HIV-1 (strain 89.6). The series is classed as cell-based. The conditions noted are these: 0.1-1μg/ml TDF, n=5. Put shortly:
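Infected CD4 T cells (5×10^5; anti-CD3/IL2-activated, MOI 0.1) were placed in 0.4μm-pore transwells above mature adipocytes in adipocyte maintenance medium. Drug was added to the lower wells just before, with 100ng/ml IL-2, for 6-7 days. Read-out was supernatant p24 by ELISA, reported as percent change relative to untreated. Singlet wells; experiments repeated with different donor cells; mean±sem.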

Series [5] shares this test system. The series is classed as cell-based. The conditions noted are these: 1μg/ml drug, seven days, n=3. Put shortly:
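Anti-CD3 (1μg/ml plate-bound) plus IL2 (100ng/ml) stimulated CD4 T cells for 48 hrs at 37°C/5%CO2. Cells were infected at MOI 0.1 for 48 hrs with IL2, then 5×10^5 were seeded directly onto mature adipocytes differentiated from 5×10^4 preadipocytes/well. Co-culture ran seven days with IL-2 and drug. Read-out was intracellular p24 by flow cytometry (clone KC57) after viability dye; singlet wells per condition.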

The test system is the same in series [6]. Type of series: cell-based. The conditions noted are these: 0.1-1μg/ml TDF, seven days, n=6.
The test system is the same in series [7]. Type of series: cell-based. The conditions noted are these: 0.1-1μg/ml TDF, seven days, n=6. This is another data set of the same source.
Setting [8] is: direct contact co-culture with adipocytes.

Where a name gives a salt, the structure may show the parent alone. Read-outs that look alike come from different tables or passages of the source. Where only a bound is given, the exact number is not on record here.

Take `Nc1ccn([C@@H]2CS[C@H](COP(=O)(O)OP(=O)(O)OP(=O)(O)O)O2)c(=O)n1` [3TC-TP]: in series [1] (human, in vivo), the concentration in serum came out at 37 ng/mL, the “intracellular concentration in tissues examined (tissue not specified)” value is on record as “undetectable” and the “intracellular concentration in visceral AT-SVF cells” value was “undetectable”.
Regarding `Nc1nc(=O)c2ncn([C@H]3C=C[C@@H](COP(=O)(O)OP(=O)(O)OP(=O)(O)O)C3)c2[nH]1` [CBV-TP], in series [1] (human, in vivo), the “intracellular concentration in tissues examined (tissue not specified)” value was “undetectable” and the “intracellular concentration in visceral AT-SVF cells” value is on record as “undetectable”.
As to `Nc1nc(=O)n([C@@H]2CS[C@H](COP(=O)(O)OP(=O)(O)OP(=O)(O)O)O2)cc1F` [FTC-TP], in series [1] (human, in vivo), the concentration in serum is given as 2,687 ng/ml, the “intracellular concentration in PBMC” value was 14,682 fmol/million cells, the “intracellular concentration in lymph node cells” value is listed as 1,053 fmol/million cells and the “intracellular concentration in tissues examined (tissue not specified)” value is reported as “undetectable”. Further, in series [1] (human, in vivo, sc), the “intracellular concentration in subcutaneous AT-SVF cells” value was 4,459 fmol/million cells and the “intracellular concentration in subcutaneous adipocytes” value is 11 fmol/million cells. In series [2], the “intracellular concentration in PBMC” value is listed as 700-1,400 fmol/million cells, the “intracellular concentration in lysates of AT-SVF fractions” value was “undetectable” and the “intracellular concentration in lysates of adipocyte fractions” value is recorded as “undetectable”.
In the case of `CC(C)OC(=O)[C@H](C)N[P@](=O)(CO[C@H](C)Cn1cnc2c(N)ncnc21)Oc1ccccc1` [TAF, tenofovir alafenamide], the “reduced HIV replication (intracellular p24)” value in series [3] (0.1-1μg/ml TAF, in the presence of adipocytes) is on record as 1-64%; in series [3] (0.1-1μg/ml TAF, medium alone), 40-98%. For the same compound, the “CD69+p24+ expression” value in the series with HIV-infected CD4 T cells (co-culture with adipocytes) was 8-12%; with HIV-infected CD4 T cells (medium alone), less than 2%.
Consider `CC(C)OC(=O)OCOP(=O)(CO[C@H](C)Cn1cnc2c(N)ncnc21)OCOC(=O)OC(C)C` [TDF, tenofovir disoproxil fumarate], for which the “reduced HIV replication (intracellular p24)” value is recorded as 15-38% in series [3] (0.5-2μg/ml TDF, in the presence of adipocytes) and 60-95% in series [3] (0.5-2μg/ml TDF, medium alone). Also, the “reduced HIV replication (extracellular p24 by ELISA)” value in series [4] (in the presence of adipocytes) is 4-41%; in series [4] (medium alone) it was 57-85%. The figures for the “HIV production (p24+)” value in series [5] (setting [8]) and in series [5] (medium alone) were 55-60% and 15-16 % p24+, respectively. The “effect of preadipocytes on antiviral activity” value in series [6] is “neither preadipocytes or Caco-2 cells significantly affected”. The “effect of Caco-2 cells on antiviral activity” value in series [7] is listed as “neither preadipocytes or Caco-2 cells significantly affected”. Further, the results for the “CD69+p24+ expression” value in the series on HIV-infected CD4 T cells (co-culture with adipocytes) and with HIV-infected CD4 T cells (medium alone) were 8-12% and less than 2%, respectively.
In the case of `C[C@@H](Cn1cnc2c(N)ncnc21)OCP(=O)(O)OP(=O)(O)OP(=O)(O)O` [TFV-DP], in series [1] (human, in vivo), the concentration in serum is 246 ng/mL, the “intracellular concentration in PBMC” value is on record as 633 fmol/million cells and the “intracellular concentration in tissues examined (tissue not specified)” value is listed as “undetectable”. In series [1] (human, in vivo, sc), the “intracellular concentration in subcutaneous AT-SVF cells” value came to 724 fmol/million cells and the “intracellular concentration in subcutaneous adipocytes” value is on record as 7 fmol/million cells. In addition, in series [2], the “intracellular concentration in PBMC” value is 80-770 fmol/million cells, the “intracellular concentration in lysates of AT-SVF fractions” value is “undetectable” and the “intracellular concentration in lysates of adipocyte fractions” value was “undetectable”.
As to `Nc1nc(NC2CC2)c2ncn([C@H]3C=C[C@@H](CO)C3)c2n1` [abacavir], in series [1] (Pt.06), the “intracellular concentration in lymph node cells” value is “undetectable” and the “intracellular concentration in visceral adipocytes” value is “undetectable”.
For the compound `COC(=O)N[C@H](C(=O)N[C@@H](Cc1ccccc1)[C@@H](O)CN(Cc1ccc(-c2ccccn2)cc1)NC(=O)[C@@H](NC(=O)OC)C(C)(C)C)C(C)(C)C` [atazanavir], in series [1] (Pt.07), the “intracellular concentration in tissues examined (tissue not specified)” value was “undetectable”.
For `C[C@@H]1CCO[C@H]2Cn3cc(C(=O)NCc4ccc(F)cc4F)c(=O)c(O)c3C(=O)N12` [dolutegravir], the “intracellular concentration in visceral AT-SVF cells” value in series [1] (Pt.01) is recorded as “undetectable”. Also, in series [1] (Pt.03), the “intracellular concentration in lymph node cells” value is 793 fmol/million cells, the “intracellular concentration in subcutaneous AT-SVF cells” value was found to be 129 fmol/million cells and the “intracellular concentration in subcutaneous adipocytes” value was determined as 151 fmol/million cells. In series [1] (Pt.04), the “intracellular concentration in lymph node cells” value came out at 749 fmol/million cells, the “intracellular concentration in subcutaneous AT-SVF cells” value is 1,439 fmol/million cells and the “intracellular concentration in subcutaneous adipocytes” value is recorded as 382 fmol/million cells. Also, the “intracellular concentration in subcutaneous AT-SVF cells” value in series [1] (Pt.07) came out at 4 fmol/million cells. In series [1] (Pt.08), the concentration in serum was 1,324 ng/ml, the “intracellular concentration in PBMC” value turned out to be 46 fmol/million cells, the “intracellular concentration in lymph node cells” value is 17 fmol/million cells and the “intracellular concentration in subcutaneous AT-SVF cells” value worked out at 449 fmol/million cells. In addition, the “intracellular concentration in subcutaneous adipocytes” value in series [1] (Pt.08) was 363 fmol/million cells.
Take `COc1cc2c(cc1Cc1cccc(Cl)c1F)c(=O)c(C(=O)O)cn2[C@H](CO)C(C)C` [elvitegravir]: in series [1] (Pt.05), the “intracellular concentration in PBMC” value is listed as “undetectable” and the “intracellular concentration in subcutaneous AT-SVF cells” value is reported as 339 fmol/million cells.
On to `Cc1ccnc2c1NC(=O)c1cccnc1N2C1CC1` [nevirapine], for which, in series [1] (Pt.06), the “intracellular concentration in visceral adipocytes” value is recorded as 139 fmol/million cells.
Regarding `CC(C)c1nc(CN(C)C(=O)N[C@H](C(=O)N[C@@H](Cc2ccccc2)C[C@H](O)[C@H](Cc2ccccc2)NC(=O)OCc2cncs2)C(C)C)cs1` [ritonavir], the “intracellular concentration in tissues examined (tissue not specified)” value in series [1] (Pt.07) is on record as “undetectable”.
As to `C[C@H](Cn1cnc2c(N)ncnc21)OCP(=O)(O)O` [tenofovir], the “reduced HIV replication (intracellular p24)” value in series [3] (1-5μg/ml tenofovir, in the presence of adipocytes) is 5-43%; in series [3] (1-5μg/ml tenofovir, medium alone) it was 65-91%. Also, the “HIV production (p24+)” value in series [5] (setting [8]) is on record as 55-60%; in series [5] (medium alone), 15-16 % p24+. Further, the “CD69+p24+ expression” value in the series on HIV-infected CD4 T cells (co-culture with adipocytes) is 8-12%; in the series with HIV-infected CD4 T cells (medium alone) it was less than 2%.
